In assay [1] the test system is Staphylococcus aureus. Kind of assay: Antimicrobial activity against methicillin-susceptible Staphylococcus aureus by agar dilution CLSI method. It is filed as functional. In a few lines: (§1)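 CLSI agar dilution MIC against S. aureus clinical isolates. Calcium was added to the medium for daptomycin testing. Vancomycin plates were read after a full 24-h incubation.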

In assay [2] the test system is Staphylococcus aureus. Kind of assay: Antimicrobial activity against methicillin-resistant Staphylococcus aureus by agar dilution CLSI method. It is filed as functional. In a few lines:
as §1

≈ marks a conversion by molar mass, not a printed value.

For the compound `CC[C@H]1OC(=O)[C@H](C)[C@@H](O[C@H]2C[C@@](C)(OC)[C@@H](O)[C@H](C)O2)[C@H](C)[C@@H](O[C@@H]2O[C@H](C)C[C@H](N(C)C)[C@H]2O)[C@](C)(O)C[C@@H](C)CN(C)[C@H](C)[C@@H](O)[C@]1(C)O` [AZITHROMYCIN], in the assay with Staphylococcus aureus [1], the MIC50 came to 1 µg/mL (≈ 1.34 µM) and the MIC90 was over 64 µg/mL. Besides, the MIC50 with Staphylococcus aureus [2] was over 64 µg/mL.

For `C[C@H]1COc2c(N3CCN(C)CC3)c(F)cc3c(=O)c(C(=O)O)cn1c23.C[C@H]1COc2c(N3CCN(C)CC3)c(F)cc3c(=O)c(C(=O)O)cn1c23.O` [LEVOFLOXACIN], in the assay on Staphylococcus aureus [1], the MIC50 stood at 0.25 µg/mL and the MIC90 is 4 µg/mL. Further, in the assay with Staphylococcus aureus [2], the MIC50 worked out at 1 µg/mL and the MIC90 was over 32 µg/mL.

The values above are taken from ChEMBL document CHEMBL1137665, “Antistaphylococcal activity of CG400549, a new experimental FabI inhibitor, compared with that of other agents” (2007).
